Experiment [1] relates to Epidermal growth factor receptor (Homo sapiens), P00533 [UNDEFINED MUTATION]. Nature of the experiment: Binding affinity to human partial length EGFR L747-T751del/Sins mutant expressed in bacterial expression system assessed as residual binding level at 1 uM by Kinomescan method relative to control. The method, boiled down: (§1)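 KinomeScan active site-directed competition binding panel (468 kinases), compound tested at 1 μM. Result expressed as remaining kinase signal versus DMSO control (percent of control).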

The subject of experiment [2] is Epidermal growth factor receptor (Homo sapiens), P00533 [L858R]. In words: Binding affinity to human partial length EGFR L858R mutant (R669 to V1011 residues) expressed in bacterial expression system assessed as residual binding level at 1 uM by Kinomescan method relative to control. The method, boiled down:
as §1

In experiment [3] the target is Ephrin type-A receptor 1 (Homo sapiens) (UniProt P21709). Nature of the experiment: Binding affinity to wild-type human partial length EPHA1 (V588 to I913 residues) expressed in bacterial expression system assessed as residual binding level at 1 uM by Kinomescan method relative to control.
Experiment [4] concerns the target Ephrin type-A receptor 4 (Homo sapiens) (UniProt P54764). In words: Binding affinity to wild-type human partial length EPHA4 (T601 to R897 residues) expressed in bacterial expression system assessed as residual binding level at 1 uM by Kinomescan method relative to control. The method, boiled down: (§2)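 Active-site-directed competition binding panel of 468 kinases (KinomeScan), compound at 1 μM. The read-out is kinase remaining bound, given as a percentage of the DMSO control. […]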

In experiment [5] the target is Ephrin type-A receptor 5 (Homo sapiens) (UniProt P54756). In words: Binding affinity to wild-type human partial length EPHA5 (T627 to V930 residues) expressed in bacterial expression system assessed as residual binding level at 1 uM by Kinomescan method relative to control. The method, boiled down: as §2
The target of experiment [6] is Ephrin type-A receptor 7 (Homo sapiens) (UniProt Q15375). Nature of the experiment: Binding affinity to wild-type human partial length EPHA7 (Y608 to S912 residues) expressed in bacterial expression system assessed as residual binding level at 1 uM by Kinomescan method relative to control.
Experiment [7] has as its target Mitogen-activated protein kinase 15 (Homo sapiens) (UniProt Q8TD08). In words: Binding affinity to wild-type human partial length ERK8 (M1 to P437 residues) expressed in bacterial expression system assessed as residual binding level at 1 uM by Kinomescan method relative to control.
In experiment [8] the target is Rhodopsin kinase GRK7 (Homo sapiens) (UniProt Q8WTQ7). Nature of the experiment: Binding affinity to wild-type human full length GRK7 (M1 to L553 residues) expressed in mammalian expression system assessed as residual binding level at 1 uM by Kinomescan method relative to control. The method, boiled down: (§3)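 Active-site-directed KinomeScan competition binding panel covering 468 kinases, compound tested at 1 μM. Each readout is the kinase signal remaining with compound, expressed as a percentage of the DMSO control. […]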

In experiment [9] the test system is Mast/stem cell growth factor receptor Kit (Homo sapiens), P10721 [D816H]. In words: Binding affinity to human partial length KIT D816H mutant (I571 to D952 residues) expressed in mammalian expression system assessed as residual binding level at 1 uM by Kinomescan method relative to control. Summed up: as §1
The test system of experiment [10] is Mast/stem cell growth factor receptor Kit (Homo sapiens), P10721 [V559D]. In words: Binding affinity to human partial length KIT V559D mutant (Y545 to D952 residues) expressed in bacterial expression system assessed as residual binding level at 1 uM by Kinomescan method relative to control. Summed up:
as §1

Experiment [11] deals with Serine/threonine-protein kinase STK11 (Homo sapiens) (UniProt Q15831). Nature of the experiment: Binding affinity to wild-type human full length LKB1 (M1 to Q433 residues) expressed in bacterial expression system assessed as residual binding level at 1 uM by Kinomescan method relative to control. The method, boiled down:
as §3

Experiment [12] concerns the target Serine/threonine-protein kinase Nek9 (Homo sapiens) (UniProt Q8TD19). Nature of the experiment: Binding affinity to wild-type human partial length NEK9 (P32 to R328 residues) expressed in bacterial expression system assessed as residual binding level at 1 uM by Kinomescan method relative to control.
Experiment [13] has as its target Mitogen-activated protein kinase 11 (Homo sapiens) (UniProt Q15759). In words: Binding affinity to wild-type human full length p38-beta (M1 to Q364 residues) expressed in bacterial expression system assessed as residual binding level at 1 uM by Kinomescan method relative to control. The method, boiled down:
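KinomeScan, an active site-directed competition binding panel of 468 kinases. The test compound was at 1 μM. The readout is remaining kinase binding as a percentage of the DMSO control. Scores above 35% were treated as weak binding and not listed.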

Experiment [14] addresses Cyclin-dependent kinase 14 (Homo sapiens) (UniProt O94921). In words: Binding affinity to wild-type human full length PFTK1 (M1 to H451 residues) expressed in bacterial expression system assessed as residual binding level at 1 uM by Kinomescan method relative to control. The method, boiled down:
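Active-site-directed competition binding panel (KinomeScan) covering 468 kinases. Test agent was screened at 1 μM. The read-out is the remaining kinase signal expressed relative to a DMSO control. Scores above 35%, taken as weak binding, were not reported.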

The target of experiment [15] is Phosphatidylinositol 3-kinase C2 domain-containing subunit gamma (Homo sapiens) (UniProt O75747). Nature of the experiment: Binding affinity to wild-type human partial length PIK3C2G (M1 to I1446 residues) expressed in mammalian expression system assessed as residual binding level at 1 uM by Kinomescan method relative to control.
Experiment [16] concerns the target Protein kinase C theta type (Homo sapiens) (UniProt Q04759). In words: Binding affinity to wild-type human partial length PRKCQ (L350 to S706 residues) expressed in bacterial expression system assessed as residual binding level at 1 uM by Kinomescan method relative to control. Summed up:
as §2

The target in experiment [17] is Rho-associated protein kinase 1 (Homo sapiens) (UniProt Q13464). In words: Binding affinity to wild-type human partial length ROCK1 (M1 to R415 residues) expressed in mammalian expression system assessed as residual binding level at 1 uM by Kinomescan method relative to control.
The target of experiment [18] is SRSF protein kinase 1 (Homo sapiens) (UniProt Q96SB4). In words: Binding affinity to wild-type human full length SRPK1 (M1 to S655 residues) expressed in bacterial expression system assessed as residual binding level at 1 uM by Kinomescan method relative to control. The method, boiled down: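 Active site-directed binding assay (KinomeScan) run across a 468-kinase panel, with the test compound at 1 μM. The read-out is the remaining kinase signal in the presence of compound, expressed as a percentage of the DMSO control. Scores above 35% were taken as weak binding and were not reported.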

In experiment [19] the target is Serine/threonine-protein kinase TAO2 (Homo sapiens) (UniProt Q9UL54). In words: Binding affinity to wild-type human partial length TAOK2 (M1 to A320 residues) expressed in mammalian expression system assessed as residual binding level at 1 uM by Kinomescan method relative to control.
Experiment [20] deals with Serine/threonine-protein kinase WNK3 (Homo sapiens) (UniProt Q9BYP7). In words: Binding affinity to wild-type human partial length WNK3 (M1 to D434 residues) expressed in mammalian expression system assessed as residual binding level at 1 uM by Kinomescan method relative to control.

Sequence of SRSF protein kinase 1 (Homo sapiens) (Q96SB4 whole entry, the tested form may be a part): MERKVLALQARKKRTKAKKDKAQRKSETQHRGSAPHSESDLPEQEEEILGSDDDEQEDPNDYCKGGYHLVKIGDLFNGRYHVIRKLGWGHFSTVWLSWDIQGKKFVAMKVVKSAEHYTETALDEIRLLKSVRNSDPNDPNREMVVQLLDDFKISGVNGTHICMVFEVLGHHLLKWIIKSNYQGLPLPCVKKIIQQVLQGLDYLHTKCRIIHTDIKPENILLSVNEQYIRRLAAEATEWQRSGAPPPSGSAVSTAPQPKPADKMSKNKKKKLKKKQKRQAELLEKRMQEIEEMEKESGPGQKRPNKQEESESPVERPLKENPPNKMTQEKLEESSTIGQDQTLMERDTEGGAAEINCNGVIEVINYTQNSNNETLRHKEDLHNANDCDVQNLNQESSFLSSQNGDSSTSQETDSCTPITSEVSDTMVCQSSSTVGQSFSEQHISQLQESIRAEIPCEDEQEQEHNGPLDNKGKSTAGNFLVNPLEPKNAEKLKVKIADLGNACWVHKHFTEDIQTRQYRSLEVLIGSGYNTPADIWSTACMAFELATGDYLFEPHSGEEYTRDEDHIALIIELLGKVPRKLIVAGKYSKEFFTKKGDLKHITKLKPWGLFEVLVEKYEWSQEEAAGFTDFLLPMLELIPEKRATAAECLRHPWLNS
Sequence of Mitogen-activated protein kinase 15 (Homo sapiens) (Q8TD08 whole entry, the tested form may be a part): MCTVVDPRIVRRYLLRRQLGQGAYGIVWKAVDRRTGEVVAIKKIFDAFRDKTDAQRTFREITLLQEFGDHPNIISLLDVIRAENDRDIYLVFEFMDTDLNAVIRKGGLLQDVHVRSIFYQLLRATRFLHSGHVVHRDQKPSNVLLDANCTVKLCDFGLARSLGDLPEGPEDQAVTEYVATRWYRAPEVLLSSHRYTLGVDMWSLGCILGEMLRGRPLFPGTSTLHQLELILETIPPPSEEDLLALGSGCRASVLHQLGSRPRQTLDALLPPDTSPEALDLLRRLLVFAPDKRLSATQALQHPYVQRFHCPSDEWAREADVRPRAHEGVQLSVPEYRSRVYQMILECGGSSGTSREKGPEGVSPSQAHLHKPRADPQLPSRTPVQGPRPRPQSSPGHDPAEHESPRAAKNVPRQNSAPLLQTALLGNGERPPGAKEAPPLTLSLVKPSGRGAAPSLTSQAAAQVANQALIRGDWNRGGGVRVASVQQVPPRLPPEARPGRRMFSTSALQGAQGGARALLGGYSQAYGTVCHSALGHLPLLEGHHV
Sequence of Mast/stem cell growth factor receptor Kit (Homo sapiens), P10721 [D816H] (P10721 whole entry D816H, the tested form may be a part): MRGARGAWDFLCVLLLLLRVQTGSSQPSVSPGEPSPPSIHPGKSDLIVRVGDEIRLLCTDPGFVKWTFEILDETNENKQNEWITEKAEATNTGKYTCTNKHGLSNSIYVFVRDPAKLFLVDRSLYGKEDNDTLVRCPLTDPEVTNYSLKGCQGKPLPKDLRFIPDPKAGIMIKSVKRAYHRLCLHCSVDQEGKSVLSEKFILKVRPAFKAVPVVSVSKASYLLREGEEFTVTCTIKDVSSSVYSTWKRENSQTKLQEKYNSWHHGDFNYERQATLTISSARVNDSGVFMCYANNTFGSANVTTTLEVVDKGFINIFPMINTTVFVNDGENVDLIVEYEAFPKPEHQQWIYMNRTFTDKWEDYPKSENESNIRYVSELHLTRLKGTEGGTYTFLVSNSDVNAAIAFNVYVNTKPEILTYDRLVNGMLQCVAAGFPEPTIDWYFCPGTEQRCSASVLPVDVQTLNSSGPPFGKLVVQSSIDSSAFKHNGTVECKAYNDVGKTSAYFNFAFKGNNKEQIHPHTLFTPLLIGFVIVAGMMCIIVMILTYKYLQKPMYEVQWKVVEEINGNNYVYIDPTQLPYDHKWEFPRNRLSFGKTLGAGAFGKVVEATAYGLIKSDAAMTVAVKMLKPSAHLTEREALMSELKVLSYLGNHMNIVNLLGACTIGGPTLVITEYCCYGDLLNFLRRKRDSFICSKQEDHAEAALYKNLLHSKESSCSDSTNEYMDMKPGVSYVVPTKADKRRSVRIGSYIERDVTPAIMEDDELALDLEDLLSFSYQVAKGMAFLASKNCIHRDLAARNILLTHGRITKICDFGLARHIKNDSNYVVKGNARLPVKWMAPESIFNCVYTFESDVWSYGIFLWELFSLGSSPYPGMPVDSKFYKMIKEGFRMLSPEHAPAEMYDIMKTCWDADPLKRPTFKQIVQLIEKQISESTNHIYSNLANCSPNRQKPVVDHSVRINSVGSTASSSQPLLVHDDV
Sequence of Mast/stem cell growth factor receptor Kit (Homo sapiens), P10721 [V559D] (P10721 whole entry V559D, the tested form may be a part): as the sequence (P10721 whole entry D816H, the tested form may be a part) above, with V559D, H816D counted along it
Sequence of Ephrin type-A receptor 1 (Homo sapiens) (P21709 whole entry, the tested form may be a part): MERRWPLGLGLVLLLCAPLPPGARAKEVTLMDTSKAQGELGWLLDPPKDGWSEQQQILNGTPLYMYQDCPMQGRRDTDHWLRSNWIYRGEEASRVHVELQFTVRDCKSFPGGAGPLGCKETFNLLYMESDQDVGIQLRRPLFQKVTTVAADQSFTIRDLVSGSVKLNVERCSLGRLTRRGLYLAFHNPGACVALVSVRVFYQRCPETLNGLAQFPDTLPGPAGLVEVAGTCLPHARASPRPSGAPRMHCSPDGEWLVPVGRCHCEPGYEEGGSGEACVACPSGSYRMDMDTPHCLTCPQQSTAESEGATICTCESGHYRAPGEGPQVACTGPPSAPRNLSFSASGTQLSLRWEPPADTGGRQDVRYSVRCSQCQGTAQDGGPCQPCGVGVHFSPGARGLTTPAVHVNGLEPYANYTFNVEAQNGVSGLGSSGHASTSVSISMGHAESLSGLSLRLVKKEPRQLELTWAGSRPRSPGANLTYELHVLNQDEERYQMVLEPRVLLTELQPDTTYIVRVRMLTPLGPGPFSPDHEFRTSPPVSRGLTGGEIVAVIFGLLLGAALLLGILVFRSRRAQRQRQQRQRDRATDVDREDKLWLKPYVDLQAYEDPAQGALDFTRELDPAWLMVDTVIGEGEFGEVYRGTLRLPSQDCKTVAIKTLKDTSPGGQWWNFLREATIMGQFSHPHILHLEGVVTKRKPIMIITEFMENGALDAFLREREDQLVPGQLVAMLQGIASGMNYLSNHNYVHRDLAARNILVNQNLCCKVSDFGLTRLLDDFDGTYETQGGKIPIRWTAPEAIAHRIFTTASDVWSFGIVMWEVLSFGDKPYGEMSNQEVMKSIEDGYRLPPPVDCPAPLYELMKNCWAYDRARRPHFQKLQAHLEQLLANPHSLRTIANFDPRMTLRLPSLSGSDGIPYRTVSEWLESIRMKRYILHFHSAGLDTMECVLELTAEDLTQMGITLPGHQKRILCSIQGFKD
Sequence of Rhodopsin kinase GRK7 (Homo sapiens) (Q8WTQ7 whole entry, the tested form may be a part): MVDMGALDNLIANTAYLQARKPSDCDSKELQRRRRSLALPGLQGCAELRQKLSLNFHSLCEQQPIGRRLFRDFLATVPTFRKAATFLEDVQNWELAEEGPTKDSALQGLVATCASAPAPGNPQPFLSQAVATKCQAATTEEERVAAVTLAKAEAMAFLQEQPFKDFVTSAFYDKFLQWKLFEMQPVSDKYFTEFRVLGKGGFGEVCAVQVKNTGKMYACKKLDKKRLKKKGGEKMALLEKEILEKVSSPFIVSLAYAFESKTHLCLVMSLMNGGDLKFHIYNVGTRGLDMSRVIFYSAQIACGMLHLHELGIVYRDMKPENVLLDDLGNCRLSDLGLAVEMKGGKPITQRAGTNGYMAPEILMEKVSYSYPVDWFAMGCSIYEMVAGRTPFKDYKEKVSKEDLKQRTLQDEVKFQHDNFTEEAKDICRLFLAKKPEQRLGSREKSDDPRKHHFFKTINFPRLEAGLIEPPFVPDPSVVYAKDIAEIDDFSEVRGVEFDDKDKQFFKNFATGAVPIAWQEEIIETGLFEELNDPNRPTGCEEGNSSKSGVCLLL
Sequence of Mitogen-activated protein kinase 11 (Homo sapiens) (Q15759 whole entry, the tested form may be a part): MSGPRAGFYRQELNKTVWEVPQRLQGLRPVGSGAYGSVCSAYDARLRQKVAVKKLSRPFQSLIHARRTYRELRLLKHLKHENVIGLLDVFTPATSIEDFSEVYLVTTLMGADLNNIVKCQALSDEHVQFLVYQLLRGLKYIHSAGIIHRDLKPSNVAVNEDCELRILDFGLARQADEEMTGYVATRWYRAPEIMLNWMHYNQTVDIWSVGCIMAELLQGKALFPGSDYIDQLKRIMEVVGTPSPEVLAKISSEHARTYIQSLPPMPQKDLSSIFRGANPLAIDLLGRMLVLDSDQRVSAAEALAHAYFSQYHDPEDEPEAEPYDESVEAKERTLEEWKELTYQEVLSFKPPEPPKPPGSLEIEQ

As for `C=CC(=O)Nc1ccccc1Nc1nc(Nc2ccc(N3CCN(C)CC3)cc2)ncc1C(=O)Nc1c(C)cccc1Cl`, the Activity in experiment [1] is 73%; in [2], 62%; in experiment [3], 100%; in experiment [4], 75%; in experiment [5] it was 78%; in experiment [6] it was 100%. Moreover, the Activity in experiment [7] turned out to be 100%; in [8], 100%; in [9] it was 41%; in [10] it was 21%; in experiment [11] it was 100%; in experiment [12], 100%. The Activity in [13] stood at 98%; in experiment [14] it was 100%; in experiment [15] it was 100%; in experiment [16] it was 86%; in [17], 100%; in experiment [18] it was 100%. The Activity in [19] and in [20] was 100% in each case.
